In ChEMBL document CHEMBL4368882, “Synthesis and biological evaluation against Leishmania donovani of novel hybrid molecules containing indazole-based 2-pyrone scaffolds” (Medchemcomm, 2019):

Key:
Leishmania donovani [1] = test: Antileishmanial activity against Leishmania donovani MHOM/ET/67/HU3 axenic amastigotes after 72 hrs by resazurin dye-based assay; format: functional, organism-based; settings: MHOM/ET/67/HU3, 72 h
Leishmania donovani [2] = test: Antileishmanial activity against Leishmania donovani MHOM/ET/67/HU3 intramacrophage amastigotes infected in mouse RAW264.7 cells after 48 hrs by SYBR green1 dye-based fluorescence assay; format: functional, organism-based; settings: MHOM/ET/67/HU3, RAW264.7, 48 h
In short: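 RAW 264.7 macrophages (2 × 10⁴ per well, 24 h preculture) infected with axenic amastigotes at 16:1 parasite:macrophage for 24 h. Extracellular parasites then removed. Two-fold serial dilutions from 100 μM maximum in DMEM complete medium for 48 h. Cells lysed in Direct PCR Lysis Reagent with 3 freeze–thaw cycles and proteinase K 50 μg mL⁻¹ at 55 °C overnight. Extract mixed with SYBR Green I.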

[3] = Cytotoxicity against mouse RAW264.7 cells after 48 hrs by resazurin dye-based assay; format: cell-based
In short: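 RAW 264.7 cells seeded at 2 × 10⁴ per well in DMEM with 10% HIFBS and penicillin–streptomycin, 24 h preculture. Two-fold serial dilutions for 48 h at 37 °C, 5% CO₂. Resazurin (450 μM, 10 μL) added for 4 h in the dark, OD570/OD600 read. CC50 is the concentration reducing macrophage growth by 50%.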

[4] = Selectivity index, ratio of CC50 for mouse RAW264.7 cells to IC50 for Leishmania donovani MHOM/ET/67/HU3 intramacrophage amastigotes infected in mouse RAW264.7 cells; format: toxicity, cell-based; settings: read-out: Ratio CC50/IC50
In short: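 Ratio of the RAW 264.7 CC₅₀ to the intramacrophage amastigote IC₅₀, both measured in this work.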

SMILES | IC50 (Leishmania donovani [2]) [µM] | IC50 (Leishmania donovani [1]) [µM] | CC50 at 48 h [3] [µM] | selectivity ratio [4]
CCn1cc2ccc(N/C(C)=C3\C(=O)C=C(C)OC3=O)cc2n1 | > 100 | > 100 | > 100 | –
CCn1nc(Cl)c2ccc(N/C(C)=C3\C(=O)C=C(C)OC3=O)cc21 | 6.5 | 11 | 6.23 | 0.96
C=CCn1ncc2cc(N/C(C)=C3\C(=O)C=C(C)OC3=O)ccc21 | > 100 | > 100 | > 100 | –
C=CCn1nc(Cl)c2ccc(N/C(C)=C3\C(=O)C=C(C)OC3=O)cc21 | > 100 | > 100 | > 100 | –
CCn1cc2cc(N/C(C)=C3\C(=O)C=C(C)OC3=O)ccc2n1 | > 100 | > 100 | > 100 | –
C=CCn1cc2ccc(N/C(C)=C3\C(=O)C=C(C)OC3=O)cc2n1 | > 100 | > 100 | > 100 | –
CCn1nc2cc(N/C(C)=C3\C(=O)C=C(C)OC3=O)ccc2c1Cl | 2.25 | 2.48 | 6.25 | 2.77
CC1=CC(=O)/C(=C(/C)Nc2ccc3c(cnn3C)c2)C(=O)O1 | > 100 | > 100 | > 100 | –
CC1=CC(=O)/C(=C(/C)Nc2ccc3c(Cl)nn(C)c3c2)C(=O)O1 | > 100 | > 100 | > 100 | –
CC1=CC(=O)/C(=C(/C)Nc2ccc3nn(C)cc3c2)C(=O)O1 | > 100 | > 100 | > 100 | –
CC1=CC(=O)/C(=C(/C)Nc2ccc3c(Cl)n(C)nc3c2)C(=O)O1 | 3.25 | 11.9 | 6.26 | 1.92
C[C@@H]1[C@H](O)[C@@H](C)/C=C/C=C/C=C/C=C/C=C/C=C/C=C/[C@H](O[C@@H]2O[C@H](C)[C@@H](O)[C@H](N)[C@@H]2O)C[C@@H]2O[C@](O)(C[C@@H](O)C[C@@H](O)[C@H](O)CC[C@@H](O)C[C@@H](O)CC(=O)O[C@H]1C)C[C@H](O)[C@H]2C(=O)O [AMPHOTERICIN B] | 0.115 | – | 4.23 | –

Further lines, with some results ahead:

IC50 (Leishmania donovani [2]) [µM] | SMILES | IC50 (Leishmania donovani [1]) [µM] | CC50 at 48 h [3] [µM] | selectivity ratio [4]
> 100 | CC1=CC(=O)/C(=C(/C)Nc2ccc3cnn(Cc4ccc(C)cc4)c3c2)C(=O)O1 | > 100 | > 100 | –
57.4 | CC1=CC(=O)/C(=C(/C)Nc2ccc3cn(Cc4ccc(C)cc4)nc3c2)C(=O)O1 | 49.6 | > 100 | –
> 100 | CCn1ncc2cc(N/C(C)=C3\C(=O)C=C(C)OC3=O)ccc21 | > 100 | > 100 | –
> 100 | C=CCn1ncc2ccc(N/C(C)=C3\C(=O)C=C(C)OC3=O)cc21 | > 100 | > 100 | –
> 100 | CC1=CC(=O)/C(=C(/C)Nc2ccc3c(Cl)n(Cc4ccc(C)cc4)nc3c2)C(=O)O1 | > 100 | > 100 | –
> 100 | CC1=CC(=O)/C(=C(/C)Nc2ccc3cnn(C)c3c2)C(=O)O1 | > 100 | > 100 | –
49.9 | CC1=CC(=O)/C(=C(/C)Nc2ccc3c(Cl)nn(Cc4ccc(C)cc4)c3c2)C(=O)O1 | 62.6 | > 100 | –
> 100 | CCn1ncc2ccc(N/C(C)=C3\C(=O)C=C(C)OC3=O)cc21 | > 100 | > 100 | –
